Measurements: ChEMBL document CHEMBL3259769, “Symmetric adamantyl-diureas as soluble epoxide hydrolase inhibitors” (Bioorg Med Chem Lett, 2014)
≈ marks a conversion by molar mass, not a printed value.

Key:
[1] = biological target: T1, Bifunctional epoxide hydrolase 2 (Homo sapiens, UniProt P34913); assay: Inhibition of recombinant human soluble epoxide hydrolase using CMNPC as substrate preincubated for 5 mins followed by substrate addition measured at 5 mins post substrate addition by fluorescence assay in presence of 0.1 mg/mL BSA
T1 sequence (P34913 whole entry): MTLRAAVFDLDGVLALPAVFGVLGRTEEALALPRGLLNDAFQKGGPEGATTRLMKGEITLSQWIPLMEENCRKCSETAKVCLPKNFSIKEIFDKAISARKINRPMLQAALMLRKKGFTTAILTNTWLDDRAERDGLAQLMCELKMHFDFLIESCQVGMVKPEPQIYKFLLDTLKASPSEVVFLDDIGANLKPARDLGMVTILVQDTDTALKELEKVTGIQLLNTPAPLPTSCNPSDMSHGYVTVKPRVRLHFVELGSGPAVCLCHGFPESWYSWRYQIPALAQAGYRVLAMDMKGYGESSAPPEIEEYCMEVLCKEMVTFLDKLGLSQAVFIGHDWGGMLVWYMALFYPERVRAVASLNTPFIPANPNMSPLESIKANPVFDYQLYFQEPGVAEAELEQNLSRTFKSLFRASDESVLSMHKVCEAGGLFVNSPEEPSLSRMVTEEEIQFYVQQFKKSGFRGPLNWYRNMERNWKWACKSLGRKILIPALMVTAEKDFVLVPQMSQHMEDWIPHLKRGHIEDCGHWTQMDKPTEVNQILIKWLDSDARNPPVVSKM

[2] = Solubility of the compound in sodium phosphate buffer at pH 7.4 after 24 hrs by LC/MS/MS analysis; format: physicochemical
Outline: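 Compound suspended in 0.1 M sodium phosphate buffer, pH 7.4, containing 1% DMSO, held 24 h at 30 °C, then 1 h at rt. Centrifuged 10,000 rpm for 10 min; supernatant diluted 5-fold in methanol, 15 min at rt to precipitate salt, then re-centrifuged. Supernatant stored at -20 °C until LC/MS-MS quantitation.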

[3] = biological target: T2, Bifunctional epoxide hydrolase 2 (Homo sapiens) (UniProt P34913)
T2 sequence (whole entry): T1 sequence (P34913 whole entry)

[4] = Metabolic stability in human liver microsomes assessed as compound remaining at 1 uM after 30 mins by LC/MS/MS analysis in absence of NADPH; format: ADME; conditions: read-out: Stability
Outline: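 Inhibitor added to human liver microsomes (1 mg/mL final) in 0.1 M potassium phosphate, pH 7.4, with 3 mM MgCl2 and 1 mM EDTA. After 5 min at 37 °C, buffer was added in place of NADPH generating system, then 30 min at 37 °C. Stopped with one volume methanol containing 200 nM CUDA surrogate. LC/MS/MS; % remaining; triplicate average.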

[5] = Metabolic stability in human liver microsomes assessed as compound remaining at 1 uM preincubated for 5 mins followed by NADPH addition measured after 30 mins by LC/MS/MS analysis; format: ADME; conditions: read-out: Stability
Outline: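 Human liver microsomes (1 mg/mL final) in 0.1 M potassium phosphate, pH 7.4, 3 mM MgCl2, 1 mM EDTA, were preincubated with inhibitor 5 min at 37 °C. Reaction was started with NADPH generating system and run 30 min at 37 °C. Quenched with one volume methanol containing 200 nM CUDA surrogate. LC/MS/MS; % remaining; triplicate average.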

[6] = biological target: T1, Bifunctional epoxide hydrolase 2; assay: Displacement of ACPU from recombinant human soluble epoxide hydrolase after 1.5 hrs by FRET assay
Outline: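 Human sEH was preincubated with an equimolar amount of the fluorescent reporter ACPU for 2 h at rt. The complex (20 nM) was used in 100 mM sodium phosphate with 0.1% gelatin, pH 7.4, on gelatin-precoated plates. Inhibitor was added as 12 two-fold dilutions, with DMSO as control, and incubated 1.5 h. Fluorescence (ex 280/em 450 nm) was normalised to baseline and fitted to a three-state equilibrium model to give Ki.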

[7] = biological target: T1, Bifunctional epoxide hydrolase 2; assay: Inhibition of recombinant human soluble epoxide hydrolase using CMNPC as substrate preincubated for 5 mins followed by substrate addition measured at 5 mins post substrate addition by fluorescence assay in presence of 1 mg/mL BSA

SMILES | IC50 [1] | solubility at 24 h [2] | T1/2 [3] | remaining at 0.5 h, 1 µM [4] | remaining at 0.5 h, 1 µM [5] | Ki [6] | IC50 [7]
CCC(CNC(=O)NCCCCCCCCNC(=O)NCC(CC)C12CC3CC(CC(C3)C1)C2)C12CC3CC(CC(C3)C1)C2 (configuration not stated) | 1440 nM |  |  |  |  |  | 
CC(NC(=O)NCCCCCCCCNC(=O)NC(C)C12CC3CC(CC(C3)C1)C2)C12CC3CC(CC(C3)C1)C2 (configuration not stated) | 0.5 nM | 10 µM (≈ 5.55 µg/mL) | 11 min | 100% | 11% | 3.1 nM | 0.8 nM
CCC(CNC(=O)NCCCCNC(=O)NCC(CC)C12CC3CC(CC(C3)C1)C2)C12CC3CC(CC(C3)C1)C2 (configuration not stated) | 2.3 nM |  |  |  |  |  | 
O=C(NC1CCCCC1)NC1CCCCC1 [1,3-DICYCLOHEXYLUREA] |  | 5 µM (≈ 1.12 µg/mL) |  | 100% | 22% |  | 
O=C(NCCCCNC(=O)NCC12CC3CC(CC(C3)C1)C2)NCC12CC3CC(CC(C3)C1)C2 | 26.3 nM |  |  |  |  |  | 
O=C(NCCNC(=O)NCC12CC3CC(CC(C3)C1)C2)NCC12CC3CC(CC(C3)C1)C2 | 179 nM |  |  |  |  |  | 
O=C(NCCCCNC(=O)NC1C2CC3CC(C2)CC1C3)NC1C2CC3CC(C2)CC1C3 (configuration not stated) | 10.4 nM |  |  |  |  |  | 
O=C(NCCCCCCCCNC(=O)NCC12CC3CC(CC(C3)C1)C2)NCC12CC3CC(CC(C3)C1)C2 | 7.3 nM |  |  |  |  |  | 
O=C(NCCCCCCCCNC(=O)NC12CC3CC(CC(C3)C1)C2)NC12CC3CC(CC(C3)C1)C2 | 997 nM |  |  |  |  |  | 
CC(NC(=O)Nc1ccc(NC(=O)NC(C)C23CC4CC(CC(C4)C2)C3)cc1)C12CC3CC(CC(C3)C1)C2 (configuration not stated) | 161 nM |  |  |  |  |  | 

Next, values leading:

IC50 [1] | solubility at 24 h [2] | T1/2 [3] | remaining at 0.5 h, 1 µM [4] | remaining at 0.5 h, 1 µM [5] | Ki [6] | IC50 [7] | SMILES
2.6 nM | 5 µM (≈ 2.49 µg/mL) | 2.5 min | 100% | 36% | 2.4 nM | 4.1 nM | O=C(NCCCCCCCCNC(=O)NC1C2CC3CC(C2)CC1C3)NC1C2CC3CC(C2)CC1C3 (configuration not stated)
7.2 nM |  |  |  |  |  |  | O=C(NCCCCNC(=O)NC12CC3CC(CC(C3)C1)C2)NC12CC3CC(CC(C3)C1)C2
39.7 nM |  |  |  |  |  |  | O=C(NCC1CCN(C(=O)NCC23CC4CC(CC(C4)C2)C3)CC1)NCC12CC3CC(CC(C3)C1)C2
780 nM |  |  |  |  |  |  | O=C(NCC12CC3CC(CC(C3)C1)C2)Nc1ccc(NC(=O)NCC23CC4CC(CC(C4)C2)C3)cc1
 | 50 µM (≈ 24.9 µg/mL) | 10 min | 102% | 3% | 3.4 nM | 0.7 nM | O=C(NCCCCCCNC(=O)NCC12CC3CC(CC(C3)C1)C2)NCC12CC3CC(CC(C3)C1)C2
1.2 nM | 5 µM (≈ 1.64 µg/mL) |  | 93% | 19% |  | 1.3 nM | O=C(NC12CC3CC(CC(C3)C1)C2)NC12CC3CC(CC(C3)C1)C2
1.2 nM | 10 µM (≈ 4.99 µg/mL) | 8 min | 92% | 24% | 2.7 nM | 2.5 nM | CC(NC(=O)NCCCCNC(=O)NC(C)C12CC3CC(CC(C3)C1)C2)C12CC3CC(CC(C3)C1)C2 (configuration not stated)
19.5 nM |  |  |  |  |  |  | O=C(Nc1ccc(NC(=O)NC23CC4CC(CC(C4)C2)C3)cc1)NC12CC3CC(CC(C3)C1)C2
